Measured values from PMC3778918 (Clinical cancer research : an official journal of the …, 2013).
Entries after “also recorded” stand apart in the source; their conditions may differ.

Tests used:
[1] = tested on: T11/TP53−/− tumors; assay: Short-term tumor volume response, T11/TP53-/- OST; format: in vivo, mice (BALB/c); conditions: T11/TP53−/− model, 14-day treatment
[2] = tested on: MMTV-Neu tumors; assay: Short-term tumor volume response, MMTV-Neu GEMM; format: in vivo, mice (FVB/n); conditions: MMTV-Neu model; for Tumor response (change in tumor volume), in words: 21-day treatment
In short: (§1)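 FVB/n transgenic mice bred in-house, enrolled at spontaneous mammary tumor onset (~0.5 cm), randomized to treatment or untreated control groups. Injectable agents given i.p. once weekly, three doses over 21 days; oral agents milled into chow, given continuously; combinations at single-agent doses. Caliper and/or ultrasound measurements; volume = (width)² × length/2; response = percent volume change at day 21.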

[3] = tested on: C3(1)-T-antigen tumors; assay: Short-term tumor volume response, C3; format: in vivo, mice (FVB/n); conditions: C3(1)-T-antigen model; for Tumor response (change in tumor volume), in words: 21-day treatment
In short: as §1

[4] = tested on: MMTV-Neu tumors; assay: Overall survival of tumor-bearing mice, MMTV-Neu; format: in vivo, mice (FVB/n); conditions: MMTV-Neu model, single agent
[5] = Paclitaxel pharmacokinetics in plasma and tumor; format: in vivo, transgenic FVB/n mice bearing the MMTV-Neu transgene

Structure (SMILES) | Tumor response (change in tumor volume), in words [1] | Tumor response (change in tumor volume), in words [2] | Tumor response (change in tumor volume), in words [3] | Extension of lifespan, in words [4] | Subset of treated mice showing potent activity [3] [%] | Tumor regression ([2]; all tumors) [%] | Median survival ([4]; untreated median 29 days) [days] | AUC(0-inf) ([5]; FVB/n (MMTV-Neu transgenic), mouse, plasma, ip, 10 mg/kg) [ng·h/mL] | AUC0-∞ in tumor ([5]; single IP dose 10 mg/kg, MMTV-Neu mice, tumor) [µg·h/g]
N.N.O=C([O-])C1(C(=O)[O-])CCC1.[Pt+2] [carboplatin, Carboplatin] | modest but significant responses | modest but significant responses | modest but significant responses |  |  |  |  |  | 
C#Cc1cccc(Nc2ncnc3cc(OCCOC)c(OCCOC)cc23)c1 [erlotinib] |  | highly effective |  | to some extent | ~40 |  |  |  | 
CS(=O)(=O)CCNCc1ccc(-c2ccc3ncnc(Nc4ccc(OCc5cccc(F)c5)c(Cl)c4)c3c2)o1 [lapatinib] | neither erlotinib nor lapatinib were effective | exceptional efficacy; also recorded: highly effective; also recorded: complete tumor regression | ineffective | greatly extended lifespan |  | ~100 | 154 |  | 
CC(=O)O[C@H]1C(=O)[C@@]2(C)[C@H]([C@H](OC(=O)c3ccccc3)[C@]3(O)C[C@H](OC(=O)[C@H](O)[C@@H](NC(=O)c4ccccc4)c4ccccc4)C(C)=C1C3(C)C)[C@]1(OC(C)=O)CO[C@@H]1C[C@@H]2O [paclitaxel] | no response | no response | no response |  |  |  |  | 6300 | 42.4
